1 compound from ChEMBL document CHEMBL4732082, “Development of novel benzimidazole-derived neddylation inhibitors for suppressing tumor growth invitro and invivo” (Eur J Med Chem, 2021) can be followed below.

Assay [1] has as its target T1, NEDD8-activating enzyme E1 regulatory subunit (Homo sapiens) (UniProt Q13564).
T1 sequence (whole entry): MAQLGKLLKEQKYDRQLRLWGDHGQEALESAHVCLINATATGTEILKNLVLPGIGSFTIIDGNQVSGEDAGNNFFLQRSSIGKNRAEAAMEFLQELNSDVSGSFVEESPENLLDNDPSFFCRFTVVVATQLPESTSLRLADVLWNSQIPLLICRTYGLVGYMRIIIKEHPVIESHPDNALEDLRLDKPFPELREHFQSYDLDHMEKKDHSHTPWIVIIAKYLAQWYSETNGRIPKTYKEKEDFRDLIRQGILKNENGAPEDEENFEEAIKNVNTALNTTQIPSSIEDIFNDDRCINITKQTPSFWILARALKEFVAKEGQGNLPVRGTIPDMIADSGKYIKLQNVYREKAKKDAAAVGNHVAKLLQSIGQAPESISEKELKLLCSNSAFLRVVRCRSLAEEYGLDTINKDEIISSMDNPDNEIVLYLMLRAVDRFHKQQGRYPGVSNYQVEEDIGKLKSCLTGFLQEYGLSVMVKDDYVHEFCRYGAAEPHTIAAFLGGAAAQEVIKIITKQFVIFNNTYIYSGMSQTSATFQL
Kind of assay: Inhibition of NAE (unknown origin)-mediated neddylation assessed as suppression of cullin1-Nedd8 adduct formation at 25 uM preincubated for 10 mins followed by ATP addition and measured after 30 mins by immunoblot analysis relative to control. The conditions noted are these: time 40.0 min. On the technique in general: In western blotting, separated proteins are transferred to a membrane and probed.

Assay [2] deals with A549. In words: Antiproliferative activity against human A549 cells assessed as inhibition of cell proliferation at 100 uM incubated for 48 hrs by CCK-8 assay relative to control. It counts as functional. The arrangement: scale not given: the % may be the effect or the level left. The method, boiled down:
(§1)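 Cells from ATCC, passaged six times, grown in DMEM with 10% FBS and penicillin/streptomycin at 37 °C under 5% CO2. Seeded at 2500 cells/well, cultured overnight, treated 48 h, viability read by CCK-8. Run in triplicate; values are the mean of three experiments.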

Assay [3] addresses T2, NEDD8-activating enzyme E1 catalytic subunit (Homo sapiens, UniProt Q8TBC4).
T2 sequence (Q8TBC4 whole entry): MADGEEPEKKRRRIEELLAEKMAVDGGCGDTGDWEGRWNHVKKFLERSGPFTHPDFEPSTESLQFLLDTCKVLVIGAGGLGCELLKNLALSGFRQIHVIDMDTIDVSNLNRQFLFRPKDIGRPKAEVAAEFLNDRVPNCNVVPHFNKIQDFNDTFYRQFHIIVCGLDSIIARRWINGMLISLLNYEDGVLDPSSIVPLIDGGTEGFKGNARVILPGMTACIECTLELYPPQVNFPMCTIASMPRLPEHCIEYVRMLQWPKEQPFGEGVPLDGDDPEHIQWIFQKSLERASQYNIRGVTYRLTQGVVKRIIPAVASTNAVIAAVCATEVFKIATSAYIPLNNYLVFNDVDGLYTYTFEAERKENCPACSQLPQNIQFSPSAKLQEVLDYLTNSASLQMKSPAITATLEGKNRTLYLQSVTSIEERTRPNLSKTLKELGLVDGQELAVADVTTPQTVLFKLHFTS
Kind of assay: Inhibition of NAE (unknown origin)-mediated neddylation assessed as suppression of cullin1-Nedd8 adduct formation preincubated for 10 mins followed by ATP addition and measured after 30 mins by immunoblot analysis.

In another assay the test system is NCI-H1299. Kind of assay: Antiproliferative activity against human H1299 cells incubated for 48 hrs by CCK-8 assay. It counts as functional, cell-based. The settings on record: NCI-H1299, 48 h. The essentials:
as §1
(Formazan colour is commonly taken as a measure of viable cells.)

A short description of assay [4]: Cytotoxicity against human […] cells incubated for 48 hrs by CCK-8 assay. The class given is cell-based. The method, boiled down: as §1
A further assay has as its system BEAS-2B. In words: Cytotoxicity against human BEAS-2B cells incubated for 48 hrs by CCK-8 assay. The class given is cell-based. The method, boiled down: as §1
The target of assay [5] is T1, NEDD8-activating enzyme E1 regulatory subunit (Homo sapiens). Kind of assay: Inhibition of NAE-mediated neddylation in human A549 cells assessed as suppression of cullin1-Nedd8 adduct formation at 12.5 to 25 uM measured after 6 to 12 hrs by Western blot analysis. The conditions noted are these: dose 12.5-25 µM, time 6-12 hrs. The class given is cell-based. The method, boiled down: (§2)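 A549 cells were treated 6 or 12 h with graded concentrations (4.5–75 μM) against a 0.1% DMSO control. Cells were washed in cold PBS, lysed in RIPA on ice and cleared by centrifugation, and protein was normalized. Cullin-Nedd8 was resolved on non-reducing SDS-PAGE and Wee1/p27 under reducing conditions, then detected by Western blot.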

The target is the same in assay [6]. In words: Inhibition of NAE-mediated neddylation in human A549 cells assessed as suppression of cullin2-Nedd8 adduct formation at 12.5 to 25 uM measured after 6 to 12 hrs by Western blot analysis. The class given is cell-based. The conditions noted are these: dose 12.5-25 µM, time 6-12 hrs. The essentials:
as §2

The target is the same in assay [7]. Kind of assay: Inhibition of NAE-mediated neddylation in human A549 cells assessed as suppression of cullin4a-Nedd8 adduct formation at 12.5 to 25 uM measured after 6 to 12 hrs by Western blot analysis. The class given is cell-based. The settings on record: dose 12.5-25 µM, time 6-12 hrs. The essentials:
as §2

For assay [8], the system named is A549. Kind of assay: Induction of Wee1 accumulation in human A549 cells at 50 uM incubated for 6 to 12 hrs by Western blot analysis. It counts as functional, cell-based. The conditions noted are these: time 6-12 hrs. The method, boiled down:
as §2

Assay [9] concerns A549. In words: Induction of p27 accumulation in human A549 cells at 50 uM incubated for 6 to 12 hrs by Western blot analysis. The class given is functional, cell-based. The conditions noted are these: time 6-12 hrs. The method, boiled down:
as §2

The subject of assay [10] is A549. In words: Induction of apoptosis in human A549 cells assessed as increase in PARP cleavage at 12.5 uM by Western blot analysis. It counts as functional, cell-based.
For assay [11], the system named is A549. Kind of assay: Induction of cellular senescence in human A549 cells at 10 uM by SA-beta-gal-staining based assay. The class given is functional, cell-based.
For assay [12], the system named is A549. In words: Antitumor activity against human A549 cells xenografted in nude mouse assessed as decrease in tumor weight at 30 mg/kg, ip qd for 5 days on and 2 days off dosing and measured after 24 days post-treatment. It counts as functional, organism-based. The settings on record: time 24.0 day. The method, boiled down: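 Female nude mice were inoculated subcutaneously with 2×10^6 A549 cells in 0.1 mL PBS. At tumor volume 70–100 mm³, mice were randomized into 5 groups of 6. Dosing was ip or oral gavage, once daily on a 5-days-on/2-days-off schedule, with 10% 2-hydroxypropyl-β-cyclodextrin/water as vehicle control. Body weight and tumor volume were measured every two days; tumors were weighed at sacrifice. Significance by two-tailed Student's t-test.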
In general terms: In xenograft studies the graft and the host belong to different species.

Assay [13] concerns A549. In words: Induction of apoptosis in human A549 cells assessed as early apoptotic cells at 10 uM after 48 hrs by Annexin V-FITC/PI double staining based flow cytometric analysis (reference value: 2.04%). It counts as functional.
The test system of assay [14] is A549. Kind of assay: Induction of apoptosis in human A549 cells assessed as late apoptotic cells at 20 uM after 48 hrs by Annexin V-FITC/PI double staining based flow cytometric analysis (reference value: 4.62%). It counts as functional.
Assay [15] has as its system A549. Kind of assay: Induction of apoptosis in human A549 cells assessed as live cells at 40 uM after 48 hrs by Annexin V-FITC/PI double staining based flow cytometric analysis (reference value: 91.8%). The class given is functional.
The subject of assay [16] is A549. Kind of assay: Induction of apoptosis in human A549 cells assessed as early apoptotic cells at 40 uM after 48 hrs by Annexin V-FITC/PI double staining based flow cytometric analysis (reference value: 2.04%). The class given is functional.
In assay [17] the test system is A549. In words: Induction of apoptosis in human A549 cells assessed as late apoptotic cells at 40 uM after 48 hrs by Annexin V-FITC/PI double staining based flow cytometric analysis (reference value: 4.62%). It counts as functional.
The subject of assay [18] is A549. In words: Induction of apoptosis in human A549 cells assessed as necrotic cells at 40 uM after 48 hrs by Annexin V-FITC/PI double staining based flow cytometric analysis (reference value: 1.57%). The class given is functional.

Activity calls are given as the source filed them. The calls are words filed in the database; no cut-off is given here.

A word on the inhibition: it is the drop in the measured response relative to a control, in per cent. What is called IC50 is the concentration that gives 50% inhibition. For `CCOc1nc2cccc(C(=O)NCCc3ccc(Cl)cc3Cl)c2n1Cc1ccc(-c2ccccc2-c2nnn[nH]2)cc1`, the inhibition in assay [1] was determined as 86.4%. Moreover, the Activity in the assay on A549 [2] is given as 83.9%; in the assay with A549 [13], 2.04%; in the assay with A549 [14], 7.03%; with A549 [15], 63.2%; in the assay on A549 [16], 32.1%; with A549 [17], 3.71%. In addition, the Activity with A549 [18] is 1.02%. In addition, the IC50 came to 5.51 µM in assay [3], 21.8 µM in the assay with NCI-H1299, 76.1 µM in assay [4] and 79.4 µM with BEAS-2B. Moreover, the inhibition result in assay [5], in assay [6] and in assay [7] was “Active” throughout. The result with A549 [8], with A549 [9], with A549 [10], in the assay on A549 [11] and with A549 [12] was Active.
